Assay results published in ChEMBL document CHEMBL3227962, “Synthesis of hydroxy- and amino-substituted benzohydroxamic acids: inhibition of ribonucleotide reductase and antitumor activity” (J Med Chem, 1979).

What was measured:
[1] = organism: Rattus norvegicus; assay: Inhibition of ribonucleotide reductase purified from rat Novikoff hepatoma assessed as inhibition of [3H]CDP to [3H]dCDP conversion after 40 mins
How it was run: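 Ribonucleotide reductase was partially purified from Novikoff hepatoma. The 0.34 mL mix held 3 µCi [3H]CDP (14–19 Ci/mmol), 3.3 mM ATP, 5.9 mM MgCl2, 8.8 mM Hepes pH 7.5, 15 mM DTT and 0.4–1.3 mg enzyme protein, incubated 40 min at 30 °C. Vehicle was water, ≤1% ethanol or 2% DMSO. Each inhibitor was tested at ≥3 concentrations, with actives repeated. ID50 was read from graphs.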

[2] = tested on: L1210; assay: Antitumor activity against mouse L1210 cells allografted in C6D2F1 mouse at 100 to 1000 mg/kg, ip for 8 days starting from day 1 of challenge relative to control; conditions: dose mg/kg 100-1000; route intraperitoneal
[3] = tested on: L1210; assay: Antitumor activity against ip dosed mouse L1210 cells allografted in C6D2F1 mouse assessed as dose to achieve maximum life span administered for 8 days starting from day 1 of challenge; format: functional
How it was run: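 L1210 leukemia propagated in DBA/2 mice; diluted ascitic fluid (0.10 mL, 10^5 cells) injected ip into female C6D2F1 mice (~20 g) on day 0. Compounds given ip once daily for 8 days from day 1, generally three doses in the 100–1000 mg/kg range, 8 mice per dose; other doses per toxicity. Read-out: life span as T/C %.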

[4] = tested on: L1210; assay: Antitumor activity against mouse L1210 cells allografted in C6D2F1 mouse at 200 mg/kg, ip for 8 days starting from day 1 of challenge relative to control; format: functional; conditions: route intraperitoneal
[5] = tested on: Mus musculus; assay: Toxicity in mouse L1210 cells allografted C6D2F1 mouse at 500 mg/kg, ip for 8 days measured on day 3; format: organism-based; parameters: dose 500 mg/kg, route intraperitoneal; conditions: in vivo, 192 h
[6] = tested on: L1210; assay: Antitumor activity against mouse L1210 cells allografted in C6D2F1 mouse at 500 mg/kg, ip for 8 days starting from day 1 of challenge relative to control; format: functional; conditions: route intraperitoneal
[7] = tested on: L1210; assay: Antitumor activity against mouse L1210 cells allografted in C6D2F1 mouse at 450 mg/kg, ip for 8 days starting from day 1 of challenge relative to control; format: functional; conditions: route intraperitoneal
[8] = tested on: L1210; assay: Antitumor activity against mouse L1210 cells allografted in C6D2F1 mouse at 300 mg/kg, ip for 8 days starting from day 1 of challenge relative to control; format: functional; conditions: route intraperitoneal
[9] = tested on: L1210; assay: Antitumor activity against mouse L1210 cells allografted in C6D2F1 mouse at 600 mg/kg, ip for 8 days starting from day 1 of challenge relative to control; format: functional; conditions: route intraperitoneal
[10] = tested on: L1210; assay: Antitumor activity against mouse L1210 cells allografted in C6D2F1 mouse at 1000 mg/kg, ip for 8 days starting from day 1 of challenge relative to control; format: functional; conditions: route intraperitoneal
[11] = tested on: L1210; assay: Antitumor activity against mouse L1210 cells allografted in C6D2F1 mouse at 700 mg/kg, ip for 8 days starting from day 1 of challenge relative to control; format: functional; conditions: route intraperitoneal
[12] = tested on: L1210; assay: Antitumor activity against mouse L1210 cells allografted in C6D2F1 mouse at 800 mg/kg, ip for 8 days starting from day 1 of challenge relative to control; format: functional; conditions: route intraperitoneal
[13] = tested on: Mus musculus; assay: Toxicity in mouse L1210 cells allografted C6D2F1 mouse at 800 mg/kg, ip for 8 days measured on day 2; format: organism-based; parameters: dose 800 mg/kg, route intraperitoneal; conditions: in vivo, 192 h
[14] = tested on: L1210; assay: Antitumor activity against mouse L1210 cells allografted in C6D2F1 mouse at 400 mg/kg, ip for 8 days starting from day 1 of challenge relative to control; format: functional; conditions: route intraperitoneal
[15] = tested on: L1210; assay: Antitumor activity against mouse L1210 cells allografted in C6D2F1 mouse at 100 mg/kg, ip for 8 days starting from day 1 of challenge relative to control; format: functional; conditions: route intraperitoneal
[16] = organism: Rattus norvegicus; assay: Ratio of hydroxyurea ID50 to compound ID50 for ribonucleotide reductase purified from rat Novikoff hepatoma assessed as inhibition of [3H]CDP to [3H]dCDP conversion after 40 mins
[17] = tested on: L1210; assay: Antitumor activity against mouse L1210 cells allografted in C6D2F1 mouse at 63 mg/kg, ip for 8 days starting from day 1 of challenge relative to control; format: functional; conditions: route intraperitoneal
[18] = tested on: L1210; assay: Antitumor activity against mouse L1210 cells allografted in C6D2F1 mouse at 75 mg/kg, ip for 8 days starting from day 1 of challenge relative to control; format: functional; conditions: route intraperitoneal
[19] = tested on: L1210; assay: Antitumor activity against mouse L1210 cells allografted in C6D2F1 mouse at 320 mg/kg, ip for 8 days starting from day 1 of challenge relative to control; format: functional; conditions: route intraperitoneal
[20] = tested on: L1210; assay: Antitumor activity against mouse L1210 cells allografted in C6D2F1 mouse at 125 mg/kg, ip for 8 days starting from day 1 of challenge relative to control; format: functional; conditions: route intraperitoneal
[21] = tested on: L1210; assay: Antitumor activity against mouse L1210 cells allografted in C6D2F1 mouse at 139 mg/kg, ip bid at interval of 7 hrs between each dosing for 8 days starting from day 1 of challenge relative to control; format: functional; conditions: route intraperitoneal
How it was run: (§1)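 Mice were female C6D2F1 of about 20 g, inoculated ip on day 0 with 10^5 L1210 ascites cells grown in DBA/2 mice. Drug was given ip twice daily at 139 mg/kg per dose for 8 days, varying the interval between the two daily injections. Read-out is the T/C % of life span.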

[22] = tested on: L1210; assay: Antitumor activity against mouse L1210 cells allografted in C6D2F1 mouse at 139 mg/kg, ip bid at interval of 3 hrs between each dosing for 8 days starting from day 1 of challenge relative to control; format: functional; conditions: route intraperitoneal; how it was run: as §1
[23] = tested on: L1210; assay: Antitumor activity against mouse L1210 cells allografted in C6D2F1 mouse at 139 mg/kg, ip bid at interval of 1 hr between each dosing for 8 days starting from day 1 of challenge relative to control; format: functional; conditions: route intraperitoneal; how it was run: as §1
[24] = tested on: L1210; assay: Antitumor activity against mouse L1210 cells allografted in C6D2F1 mouse at 139 mg/kg, ip bid at interval of 5 hrs between each dosing for 8 days starting from day 1 of challenge relative to control; format: functional; conditions: route intraperitoneal; how it was run: as §1

Nc1cccc(C(=O)NO)c1
ID50 [1]: 350 µM | T/C [2]: 110% | Activity [3]: 500 mg/kg

O=C(NO)c1cccc(O)c1O
ID50 [1]: 8 µM | T/C [4]: 136% | Activity [5]: Toxic | T/C [6]: 100% | T/C [2]: 136% | T/C [7]: 103% | T/C [8]: 107% | Activity [3]: 200 mg/kg

O=C(NO)c1c(O)cccc1O
ID50 [1]: 100 µM

O=C(NO)c1ccccc1O [SALICYLHYDROXAMIC ACID]
ID50 [1]: 150 µM | T/C [2]: 147% | Activity [3]: 500 mg/kg

Nc1ccc(C(=O)NO)c(O)c1
ID50 [1]: 200 µM | T/C [2]: 115% | Activity [3]: 1000 mg/kg

O=C(NO)c1ccccc1 [BENZOHYDROXAMATE]
ID50 [1]: 400 µM | T/C [2]: 144% | Activity [3]: 500 mg/kg

O=C(NO)c1ccc(O)cc1O
ID50 [1]: 250 µM | T/C [2]: 142% | Activity [3]: 500 mg/kg

O=C(NO)c1cc(O)ccc1O
ID50 [1]: 200 µM | T/C [2]: 130% | Activity [3]: 300 mg/kg

Nc1ccc(C(=O)NO)cc1
ID50 [1]: 150 µM | T/C [2]: 162% | Activity [3]: 500 mg/kg

O=C(NO)c1cccc(O)c1
ID50 [1]: 350 µM | T/C [9]: 156% | T/C [4]: 123% | T/C [6]: 177% | T/C [10]: 68% | T/C [2]: 177% | Activity [3]: 500 mg/kg | T/C [11]: 148%

Nc1ccc(C(=O)NO)cc1N
ID50 [1]: 40 µM | T/C [2]: 140% | Activity [3]: 300 mg/kg

O=C(NO)c1ccc(O)c(O)c1
ID50 [1]: 30 µM | T/C [9]: 203% | T/C [6]: 184% | T/C [12]: 28% | Activity [13]: Toxic | T/C [2]: 203% | T/C [8]: 156% | Activity [3]: 600 mg/kg | T/C [14]: 154% | T/C [15]: 125%

NC(=O)NO [HYDROXYUREA]
ID50 [1]: 500 µM | T/C [2]: 162% | Activity [3]: 2500 mg/kg

O=C(NO)c1ccc(O)c(O)c1O
Ratio [16]: 140 | ID50 [1]: 3.5 µM | T/C [4]: 108% | T/C [2]: 130% | T/C [17]: 111% | T/C [8]: 92% | T/C [18]: 109% | Activity [3]: 125 mg/kg | T/C [19]: 46% | T/C [20]: 130%

O=C(NO)c1cc(O)cc(O)c1
ID50 [1]: 400 µM | T/C [2]: 152% | Activity [3]: 1000 mg/kg

O=C(NO)c1ccc(O)cc1
ID50 [1]: 250 µM | T/C [2]: 124% | Activity [3]: 400 mg/kg

Nc1ccccc1C(=O)NO
ID50 [1]: 120 µM | T/C [2]: 150% | Activity [3]: 500 mg/kg

O=C(NO)c1cc(O)c(O)c(O)c1
ID50 [1]: 10 µM | T/C [4]: 147% | T/C [12]: 56% | T/C [21]: 172% | T/C [2]: 153% | Activity [3]: 400 mg/kg | T/C [14]: 153% | T/C [22]: 168% | T/C [23]: 151% | T/C [15]: 125% | T/C [24]: 189%
